Assay results as given in paper PMC6427922 (Bioorganic & medicinal chemistry letters, 2018).
pEC50: −log10 of the molar value. “Also recorded” adds a separate entry of the source. Where two headings read alike, the source gives them in different places. Each block holds one compound with its values, some of them ahead of it.

How the values were obtained:
[1] = target: T1, hM1 (Homo sapiens, UniProt P11229); assay type: cell-based; details: for M1 PAM activity in words (relative to 14 or comparators): hM1-CHO
T1 sequence (P11229 1-460): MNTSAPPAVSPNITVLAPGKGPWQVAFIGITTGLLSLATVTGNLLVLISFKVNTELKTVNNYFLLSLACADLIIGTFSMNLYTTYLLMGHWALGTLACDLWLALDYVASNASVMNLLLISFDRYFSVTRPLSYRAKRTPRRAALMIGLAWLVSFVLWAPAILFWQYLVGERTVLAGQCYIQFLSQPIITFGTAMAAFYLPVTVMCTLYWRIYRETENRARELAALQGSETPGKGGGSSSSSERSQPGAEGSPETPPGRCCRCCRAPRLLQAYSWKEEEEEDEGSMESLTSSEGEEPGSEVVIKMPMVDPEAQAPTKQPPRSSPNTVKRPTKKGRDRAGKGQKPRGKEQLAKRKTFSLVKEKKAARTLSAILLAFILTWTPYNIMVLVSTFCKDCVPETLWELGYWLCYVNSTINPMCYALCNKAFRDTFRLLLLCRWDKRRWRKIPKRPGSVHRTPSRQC
In short: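 Calcium mobilization in CHO cells expressing human M1, with a fixed EC20 concentration of acetylcholine present. Read-outs are EC50, pEC50 and ACh Max. Values are means of three independent experiments, each run in triplicate. Fold changes are expressed against a racemic reference compound.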

[2] = Metabolite identification studies; assay type: in vitro ADME
[3] = tested on: NR1 knock-down mice; details: cited from earlier work
[4] = mice; cited from earlier work
[5] = rats; cited from earlier work
[6] = tested on: cognitive deficits induced by risperidone; details: cited from earlier work
[7] = non-human primates; cited from earlier work
[8] = tested on: M1; details: cells and native systems; cited from earlier work
[9] = tested on: M2; details: read-out: M2 EC50; selectivity; cited from earlier work
[10] = tested on: M4; details: read-out: M4 EC50; selectivity; cited from earlier work
[11] = tested on: M5; details: read-out: M5 EC50; selectivity; cited from earlier work
[12] = target: T1, hM1; details: reference compound, racemate of 7; cited from earlier work
[13] = Predicted hepatic clearance, human; assay type: in vitro ADME
[14] = tested on: M3; details: read-out: M3 EC50; selectivity; cited from earlier work

Structure (SMILES): Cn1nccc1-c1ccc(CN2CC(C(=O)N[C@H]3CCCC[C@@H]3O)Oc3ccccc32)cn1 (some centres unmarked) [28 k]
M1 PAM activity in words (relative to 14 or comparators) [1]: active

Structure (SMILES): Cn1cc(-c2ccc(Cn3cc(C(=O)N[C@H]4CCCC[C@@H]4O)c4c(F)cc(F)cc43)cn2)cn1 [compound 6]
Efficacy in NR1 knock-down mice [3]: robust efficacy

Structure (SMILES): O=C(N[C@H]1CCCC[C@@H]1O)[C@H]1CN(Cc2ccc(-n3cccn3)cc2)c2ccccc2O1 [compound 7]
Cholinergic toxicity [4]: devoid of cholinergic toxicity | Cholinergic toxicity [5]: devoid of cholinergic toxicity | Reversal of cognitive deficits induced by atypical antipsychotics [6]: reverse the cognitive deficits induced by atypical antipsychotics | Cholinergic toxicity [7]: devoid of cholinergic toxicity | M1 agonism [8]: devoid of M1 agonism; also recorded: devoid of agonist activity in native systems

Structure (SMILES): O=C(N[C@H]1CCCC[C@@H]1O)C1CN(Cc2ccc(-n3cccn3)cc2)c2ccccc2O1 (some centres unmarked) [compound 14]
pEC50 [9]: < 4.52 | pEC50 [10]: < 4.52 | pEC50 [11]: < 4.52 | M1 pEC50 [12]: 6.10 ± 0.13 | Predicted hepatic clearance CLhep, human [13]: 11.1 mL/min/kg | pEC50 [14]: < 4.52 | Route of metabolism [2]: P450-mediated debenzylation to afford 26

Structure (SMILES): O=C(N[C@H]1CCCC[C@@H]1O)C1Cc2ccccc2N(Cc2ccc(-n3cccn3)cc2)C1 (some centres unmarked) [compound 15]
M1 PAM activity in words (relative to 14 or comparators) [1]: essentially equipotent to 14

Structure (SMILES): O=C(N[C@H]1CCCC[C@@H]1O)C1CN(Cc2ccc(-n3cccn3)nc2)c2ccccc2O1 (some centres unmarked) [compound 18]
M1 PAM activity in words (relative to 14 or comparators) [1]: equipotent to 14

Structure (SMILES): O=C(N[C@H]1CCCC[C@@H]1O)C1CN(Cc2ccc(-n3cccn3)cc2)c2c(F)cccc2O1 (some centres unmarked) [compound 21]
Fold decrease in M1 PAM activity relative to 14 ([1]; relative to 14): ~ 3 fold

Structure (SMILES): O=C(N[C@H]1CCCC[C@@H]1O)C1CN(Cc2ccc(-n3cccn3)cc2)c2cc(F)ccc2O1 (some centres unmarked) [compound 22]
Fold increase in M1 PAM potency relative to 14 ([1]; relative to 14): ~ 3 fold

Structure (SMILES): O=C(N[C@H]1CCCC[C@@H]1O)C1CN(Cc2ccc(-n3cccn3)cc2)c2cccc(F)c2O1 (some centres unmarked) [compound 24]
Fold increase in M1 PAM potency relative to 14 ([1]; relative to 14): ~7 fold

Further lines, with some results ahead:

M1 PAM activity in words (relative to 14 or comparators) [1]: comparable activity
Structure (SMILES): O=C(N[C@H]1CCC[C@@H]1O)C1CN(Cc2ccc(-n3cccn3)cc2)c2ccccc2O1 (some centres unmarked) [25b]

Fold loss in M1 PAM activity on deletion of the hydroxyl group on the pyran ring ([1]; relative to pyran homolog 25c): ~ 34 fold
Structure (SMILES): O=C(NC1CCOCC1)C1CN(Cc2ccc(-n3cccn3)cc2)c2ccccc2O1 (centres unmarked) [25d]

M1 PAM activity in words (relative to 14 or comparators) [1]: retained reasonable M1 PAM activity
Structure (SMILES): NC1CCCCC1NC(=O)C1CN(Cc2ccc(-n3cccn3)cc2)c2ccccc2O1 (centres unmarked) [25e]

M1 PAM activity in words (relative to 14 or comparators) [1]: retained reasonable M1 PAM activity
Structure (SMILES): O=C(N[C@H]1CCCCC1=O)C1CN(Cc2ccc(-n3cccn3)cc2)c2ccccc2O1 (some centres unmarked) [25f]

M1 PAM activity in words (relative to 14 or comparators) [1]: equipotent to 14
Structure (SMILES): O=C(Nc1ncccc1O)C1CN(Cc2ccc(-n3cccn3)cc2)c2ccccc2O1 (centres unmarked) [25j]
Route of metabolism [2]: amide hydrolysis by esterases liberating 27

M1 PAM activity in words (relative to 14 or comparators) [1]: increase in M1 PAM potency
Structure (SMILES): O=C(N[C@H]1CCCC[C@@H]1O)C1CN(Cc2ccc(-n3cccc3)nc2)c2ccccc2O1 (some centres unmarked) [28j]
